# According to ChEMBL document CHEMBL3425481, “Design, synthesis and anticancer activity of matrine-1H-1,2,3-triazole-chalcone conjugates” (Bioorg Med Chem Lett, 2015):
# Key:
# [1] = system: A549; assay: Induction of apoptosis in human A549 cells at 15 to 50 uM incubated for 24 hrs by Annexin V-FITC/propidium iodide double staining based flow cytometry; type: functional
# In short: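 A549 cells exposed for 24 h at three concentrations alongside a 0.1% DMSO control. Cells double-stained with Annexin V-FITC/propidium iodide and analysed by flow cytometry. Early apoptosis was read from the lower-right quadrant and late apoptosis from the upper-right, and both were summed. Done in triplicate, with statistics compared to control.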
# [2] = Antiproliferative activity against human Bel7402 cells assessed as inhibition of cell proliferation incubated for 48 hrs by CCK8 assay; type: functional, cell-based; conditions: Bel-7402, 48 h
# In short: (§1)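 Human A549 lung, Hela cervical, Bel-7402 hepatocellular and MCF-7 breast cancer cells, plus mouse embryo fibroblast NIH3T3, tested for anti-proliferative activity by CCK-8 assay. For the matrine combination tests, the chalcone and matrine were used at a 1:1 molar ratio; values given as IC50.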
# [3] = system: HeLa; assay: Antiproliferative activity against human HeLa cells assessed as inhibition of cell proliferation incubated for 48 hrs by CCK8 assay; type: functional, cell-based; in short: as §1
# [4] = system: MCF7; assay: Antiproliferative activity against human MCF7 cells assessed as inhibition of cell proliferation incubated for 48 hrs by CCK8 assay; type: functional, cell-based; conditions: MCF7, 48 h; in short: as §1
# [5] = system: A549; assay: Antiproliferative activity against human A549 cells assessed as inhibition of cell proliferation incubated for 48 hrs by CCK8 assay; type: functional, cell-based; conditions: A549, 48 h; in short: as §1
# [6] = Antiproliferative activity against human Bel7402 cells assessed as inhibition of cell proliferation incubated for 48 hrs in presence of matrine by CCK8 assay; type: functional, cell-based; conditions: Bel-7402, 48 h; in short: as §1
# [7] = system: MCF7; assay: Antiproliferative activity against human MCF7 cells assessed as inhibition of cell proliferation incubated for 48 hrs in presence of matrine by CCK8 assay; type: functional, cell-based; conditions: MCF7, 48 h; in short: as §1
# [8] = system: A549; assay: Antiproliferative activity against human A549 cells assessed as inhibition of cell proliferation incubated for 48 hrs in presence of matrine by CCK8 assay; type: functional, cell-based; conditions: A549, 48 h; in short: as §1
# [9] = Antiproliferative activity against mouse NIH/3T3 cells assessed as inhibition of cell proliferation incubated for 48 hrs by CCK8 assay; type: cell-based; conditions: NIH3T3, 48 h; in short: as §1
# [10] = system: HeLa; assay: Antiproliferative activity against human HeLa cells assessed as inhibition of cell proliferation incubated for 48 hrs in presence of matrine by CCK8 assay; type: functional, cell-based; in short: as §1
IC50 [7],IC50 [8],IC50 [10],Compound,Activity [1],IC50 [2],IC50 [3],IC50 [4],IC50 [5],IC50 [6],IC50 [9]
,,,O=C1CCC[C@@H]2[C@H]3CCCN4CCC[C@@H](CN12)[C@@H]34 [MATRINE],28.4%,> 50 µM,> 50 µM,> 50 µM,> 50 µM,,
> 50 µM,> 50 µM,> 50 µM,C#CCOc1ccc(C(=O)/C=C/c2ccccc2)c(O)c1,,,> 50 µM,> 50 µM,> 50 µM,> 50 µM,66.6 µM
